{
  "source": "ChEMBL document CHEMBL4396878",
  "about": "“Mechanisms of Specific versus Nonspecific Interactions of Aggregation-Prone Inhibitors and Attenuators” (J Med Chem, 2019)",
  "key": {"[1]": {"test": "Aggregation property of the compound in NMR buffer assessed as aggregate size at 500 uM by dynamic light scattering analysis", "format": "physicochemical", "procedure,_shortened": "(§1)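 Dynamic light scattering in NMR buffer, samples filtered through 0.22 μm and centrifuged 5 min at 13 500 rpm before measurement. Autocorrelation accumulated 150 s at a 173° scattering angle, in replicates of 3–5, with water viscosity used in analysis; intensity or volume size distributions reported.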"}, "[2]": {"test": "Aggregation property of the compound in NMR buffer assessed as diameter of aggregate at 500 uM by dynamic light scattering analysis", "format": "physicochemical", "procedure,_shortened": "as §1"}, "[3]": {"test": "Aggregation property of the compound assessed as shift in peak width by 1H-NMR analysis", "format": "physicochemical", "procedure,_shortened": "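Line widths, chemical shifts and peak intensities tracked; CAC taken as the concentration where intensities deviate from linear dependence, or, for line width, the minimal concentration that increases peak width.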"}, "[4]": {"test": "Binding affinity to Triton-X 100 assessed as intra-molecular saturation transfer at 100 uM at 6.61 ppm by STD spectra analysis", "procedure,_shortened": "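STD NMR, saturation by a train of 40 Gaussian pulses of 50 ms each; selective on-resonance irradiation at the stated ppm (TX at 7.48 ppm), off-resonance at 30 ppm, interleaved and subtracted by phase cycling. 32K points, 16 ppm width centred at 4.7 ppm, 256 scans, 16 dummy scans, 0.1 s recycle delay (~15 min); 3 Hz exponential line broadening.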"}, "[5]": {"target": "T1, Rap guanine nucleotide exchange factor 3 (Homo sapiens) (UniProt O95398)", "T1 sequence (whole entry)": "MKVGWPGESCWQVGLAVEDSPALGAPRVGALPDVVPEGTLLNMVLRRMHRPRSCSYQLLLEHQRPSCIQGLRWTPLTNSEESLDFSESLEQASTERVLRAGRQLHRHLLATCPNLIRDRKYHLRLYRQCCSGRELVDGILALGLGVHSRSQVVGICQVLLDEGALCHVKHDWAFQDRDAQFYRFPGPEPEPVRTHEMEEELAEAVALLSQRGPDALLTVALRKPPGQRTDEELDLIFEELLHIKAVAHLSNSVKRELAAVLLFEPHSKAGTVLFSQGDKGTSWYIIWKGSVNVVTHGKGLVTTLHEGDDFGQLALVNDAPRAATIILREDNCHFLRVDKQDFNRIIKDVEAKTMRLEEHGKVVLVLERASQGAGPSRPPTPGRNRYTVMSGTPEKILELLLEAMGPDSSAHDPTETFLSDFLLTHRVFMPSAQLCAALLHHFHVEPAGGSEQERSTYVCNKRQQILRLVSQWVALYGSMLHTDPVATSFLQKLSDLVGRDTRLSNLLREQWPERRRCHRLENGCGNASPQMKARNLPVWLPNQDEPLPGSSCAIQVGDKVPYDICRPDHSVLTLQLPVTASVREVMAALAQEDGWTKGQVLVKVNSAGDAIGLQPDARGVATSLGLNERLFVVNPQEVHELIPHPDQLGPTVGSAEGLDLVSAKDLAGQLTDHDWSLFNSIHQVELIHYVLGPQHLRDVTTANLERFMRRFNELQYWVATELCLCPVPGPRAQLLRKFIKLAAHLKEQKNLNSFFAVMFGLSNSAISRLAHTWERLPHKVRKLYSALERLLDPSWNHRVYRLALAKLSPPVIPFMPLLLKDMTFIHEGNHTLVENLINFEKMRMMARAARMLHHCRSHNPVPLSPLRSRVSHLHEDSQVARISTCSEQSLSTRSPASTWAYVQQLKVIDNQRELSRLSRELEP", "test": "Binding affinity to human EPAC1 cAMP binding domain (149 to 318 residues) assessed as residue-dependent change in chemical shift at 100 uM using aggregate form of compound by [15N-1H]HSQC spectroscopic analysis"}, "[6]": {"target": "T2, Rap guanine nucleotide exchange factor 3 (Homo sapiens, UniProt O95398)", "T2 sequence (O95398 whole entry)": "T1 sequence (whole entry)", "test": "Inhibition of 8-NBD-cAMP binding to human EPAC1 cAMP binding domain (149 to 318 residues) by fluorescence assay"}, "[7]": {"test": "Reversible binding affinity to Triton-X 100 at dilution from 100 uM by 1H-NMR spectra analysis"}, "[8]": {"target": "T1, Rap guanine nucleotide exchange factor 3 (Homo sapiens)", "test": "Binding affinity to human EPAC1 cAMP binding domain (149 to 318 residues) assessed as peak size at 50 to 200 uM by dynamic light scattering analysis", "procedure,_shortened": "as §1"}, "[9]": {"target": "T1, Rap guanine nucleotide exchange factor 3 (Homo sapiens)", "test": "Binding affinity to human EPAC1 cAMP binding domain (149 to 318 residues) assessed as peak size at 50 to 200 uM using aggregate form of compound by dynamic light scattering analysis", "procedure,_shortened": "as §1"}, "[10]": {"test": "Binding affinity to Triton-X 100 assessed as change in chemical shift for aggregate formation at 100 to 300 uM by 1H-NMR analysis"}, "[11]": {"test": "Binding affinity to Triton-X 100 assessed as line broadening at 100 to 300 uM by 1H-NMR analysis"}, "[12]": {"target": "T3, Albumin (Homo sapiens, UniProt P02768)", "T3 sequence (P02768 whole entry)": "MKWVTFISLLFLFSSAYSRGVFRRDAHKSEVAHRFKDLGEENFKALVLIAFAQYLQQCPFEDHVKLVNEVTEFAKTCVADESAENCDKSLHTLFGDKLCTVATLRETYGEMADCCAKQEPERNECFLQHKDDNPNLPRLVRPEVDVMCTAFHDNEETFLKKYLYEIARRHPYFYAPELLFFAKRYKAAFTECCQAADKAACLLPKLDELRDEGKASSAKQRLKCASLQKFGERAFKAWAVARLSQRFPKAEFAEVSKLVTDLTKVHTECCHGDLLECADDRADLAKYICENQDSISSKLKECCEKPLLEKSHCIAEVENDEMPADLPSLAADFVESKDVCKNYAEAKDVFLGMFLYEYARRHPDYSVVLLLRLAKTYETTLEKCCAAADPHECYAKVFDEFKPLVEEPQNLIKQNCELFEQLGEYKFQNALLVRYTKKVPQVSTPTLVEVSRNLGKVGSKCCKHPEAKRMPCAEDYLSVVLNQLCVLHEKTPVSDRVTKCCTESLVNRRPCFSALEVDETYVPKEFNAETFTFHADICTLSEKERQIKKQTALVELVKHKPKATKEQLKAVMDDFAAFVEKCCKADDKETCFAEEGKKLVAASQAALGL", "test": "Binding affinity to human serum albumin assessed as line broadening at 100 uM by 1D 1H NMR analysis"}, "[13]": {"target": "T3, Albumin", "test": "Displacement of [13C]oleic acid from human serum albumin by CH-HSQC spectra analysis", "procedure,_shortened": "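Fatty-acid-free recombinant HSA at 250 μM in sodium phosphate buffer (20 mM NaPO4, pH 7.6, 50 mM NaCl, D2O), 37 °C for 30 min. 13C-oleic acid (100 mM stock in DMSO-d6, warmed to 50 °C for 10 min) added to 1.5 mM, then 2 h at 37 °C. CH-HSQC at 298 K; loss of site-specific cross-peaks A–H scored.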"}, "[14]": {"target": "T3, Albumin", "test": "Displacement of dansylated arginine from human serum albumin by fluorescence assay", "settings": "read-out: Kd(app)", "procedure,_shortened": "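Competition of ligand against 100 μM dansyl-arginine (Sudlow site 1, 1:1 stoichiometry) bound to 2.5 μM HSA. Excitation 370 nm, emission 460 nm. Apparent Kd fitted by Wang's method using least squares, assuming no other ligand sites on HSA, so treated as a maximum apparent value.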"}, "[15]": {"target": "T3, Albumin", "test": "Displacement of dansylated phenylalanine from human serum albumin by fluorescence assay", "settings": "read-out: Kd(app)", "procedure,_shortened": "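Competition of ligand against 100 μM dansyl-phenylalanine (binds Sudlow sites 1 and 2) bound to 2.5 μM HSA. Excitation 370 nm, emission 480 nm. Fractional saturation modelled with two sites, free HSA assumed negligible; least-squares fit with no further ESI sites, giving maximum apparent dissociation constants.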"}, "[16]": {"target": "T3, Albumin", "test": "Displacement of ANS from human serum albumin up to 50 uM by fluorescence assay", "procedure,_shortened": "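Fluorescence competition: 2.5 μM HSA with 5 or 100 μM ANS, ligand added over a concentration range. Excitation 360 nm; emission read at 460 and 480 nm to check for blue shift. Signal normalized between ANS alone (minimum) and HSA:ANS (maximum).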"}, "[17]": {"target": "T1, Rap guanine nucleotide exchange factor 3 (Homo sapiens)", "test": "Ratio of apparent Kd for binding affinity to human EPAC1 cAMP binding domain (149 to 318 residues) in presence of human serum albumin to apparent Kd for binding affinity to human EPAC1 cAMP binding domain (149 to 318 residues) in absence of human serum albumin"}, "[18]": {"target": "T1, Rap guanine nucleotide exchange factor 3 (Homo sapiens)", "test": "Binding affinity to human EPAC1 cAMP binding domain (149 to 318 residues) assessed as change in chemical shift at 100 uM in presence of human serum albumin by [15N-1H]HSQC spectroscopic analysis relative to compound alone"}},
  "note": "Calls of active or inactive are those of the source. The rule behind the calls is not given here.",
  "data": [
    {"molecule": "CC(C)(C)c1cc(C(=O)/C(C#N)=N/Nc2cccc(Cl)c2)no1", "values": [
      {"measurement": "Activity", "setting": "[1]", "value": "90 to 600", "unit": "nm"},
      {"measurement": "Activity", "setting": "[2]", "value": 250, "unit": "nm"},
      {"measurement": "Activity", "setting": "[3]", "value": "Not Active"},
      {"measurement": "Activity", "setting": "[4]", "value": "Active"},
      {"measurement": "Activity", "setting": "[5]", "value": "Active"},
      {"measurement": "Kd", "setting": "[6]", "value": 20000, "unit": "nM"},
      {"measurement": "Activity", "setting": "[7]", "value": "Active"},
      {"measurement": "Activity", "setting": "[8]", "value": "< 5", "unit": "nm"},
      {"measurement": "Activity", "setting": "[9]", "value": 250, "unit": "nm"},
      {"measurement": "Activity", "setting": "[10]", "value": "Active"},
      {"measurement": "Activity", "setting": "[11]", "value": "Active"},
      {"measurement": "Activity", "setting": "[12]", "value": "Active"},
      {"measurement": "Activity", "setting": "[13]", "value": "Active"},
      {"measurement": "Kd", "setting": "[14]", "value": 230, "unit": "nM"},
      {"measurement": "Kd", "setting": "[15]", "value": 99, "unit": "nM"},
      {"measurement": "Activity", "setting": "[16]", "value": "Active"},
      {"measurement": "Activity", "setting": "[17]", "value": "inactive"},
      {"measurement": "Activity", "setting": "[18]", "value": "< 30", "unit": "%"}
    ]}
  ]
}
